# Screening data (PubChem BioAssay)
# PAX8 inh HTS = inhibitors of PAX8 transcriptional activity in RMG-I cells. inhibition, % at 12.6 µM. RMG-I TPO-luciferase reporter, SteadyGlo, 24 h. 360,000 compounds, 1.2% hits;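 active means mean replicate inhibition at least 60% with every replicate also reaching 60%; inconclusive means only one of the two criteria is met; inactive means mean below 60% and not all replicates reaching 60%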;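 further: luciferase light reporting Pax8 driven TPO promoter activity; plate controls were median of neutral control wells for no effect and mitoxantrone controls for full effect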
# Env fusion inh = blocks HIV Env-driven cell-cell fusion; 360,000 compounds, 1.1% hits; HeLa-JRFL Env/CEM21 cell fusion, luciferase; inhibition, % at 12.3 µM;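 active means mean replicate inhibition score of at least 50 and every replicate individually at or above 50; inconclusive means only one of the two criteria met; inactive means mean below 50 and not all replicates reaching 50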;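 further: 0% = plate neutral controls and 100% = maraviroc near 300 nM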
# MLL AF4-AF9 inh = inhibitors of human MLL-AF4/AF9 interaction; P42568; AlphaScreen, biotin-AF4 peptide binding to FLAG-AF9; inhibition, % at 10 µM; 350,000 compounds, 0.47% hits;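 active means every replicate reaching a set inhibition limit, whatever the replicate mean, cut at about 25% in these data; inconclusive means mean inhibition reaches that limit but some replicates miss it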;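 further: 0% = plate neutral control median and 100% = total signal loss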
# Target sequence (P42568 whole entry, looked up): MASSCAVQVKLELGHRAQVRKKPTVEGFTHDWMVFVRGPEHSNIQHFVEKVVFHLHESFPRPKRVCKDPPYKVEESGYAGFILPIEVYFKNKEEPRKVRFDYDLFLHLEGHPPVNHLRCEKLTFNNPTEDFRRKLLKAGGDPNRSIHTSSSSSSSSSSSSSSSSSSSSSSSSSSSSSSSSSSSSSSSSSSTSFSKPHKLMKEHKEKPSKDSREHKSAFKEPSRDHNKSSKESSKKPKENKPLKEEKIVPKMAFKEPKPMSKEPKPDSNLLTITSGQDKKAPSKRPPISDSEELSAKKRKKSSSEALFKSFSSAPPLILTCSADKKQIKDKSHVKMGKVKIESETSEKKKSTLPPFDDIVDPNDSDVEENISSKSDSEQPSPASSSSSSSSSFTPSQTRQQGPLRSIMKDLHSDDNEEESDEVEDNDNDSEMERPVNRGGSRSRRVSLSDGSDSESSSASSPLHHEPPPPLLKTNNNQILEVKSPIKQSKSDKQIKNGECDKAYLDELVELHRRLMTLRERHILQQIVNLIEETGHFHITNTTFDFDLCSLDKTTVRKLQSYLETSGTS
# EWS-Fli inh = blocks EWS/Fli oncoprotein-driven transcription; inhibition, % at 12.6 µM; 350,000 compounds, 0.67% hits; A673 NR0B1-luciferase reporter, viability-normalised;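 active means mean inhibition of at least 50% after viability correction, with every replicate also passing that limit; inconclusive means mean reaches 50% but only one of two replicates passes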;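 further: firefly luciferase signal divided by Alamar Blue viability fluorescence both relative to DMSO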
# FN deposition inh = fibronectin deposition inhibition; AH1F fibroblasts, Alexa488-fibronectin deposition fluorescence, overnight; inhibition, % at 12.6 µM; 350,000 compounds, 0.086% hits; AID 743247;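 active means mean inhibition across replicates of 30% or more, regardless of how many single replicates reach that level; inconclusive means mean under 30% yet at least half of replicates reach 30%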;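 further: positive control wells lacked labelled fibronectin entirely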
#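 Material: AH1F fibroblasts assembling fluorescent fibronectin matrix; amount: 10000 AH1F cells/well; medium: DMEM, 2% serum; reagent: Alexa488-fibronectin, 24 nM final in well; dosing: single compound dose, delivered by pin transfer; incubation: 1 h adhesion, overnight exposure; detection: fluorescence after three HBSS washes, excitation 485 nm, emission 525 nm; measure: fibronectin deposition inhibition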
# Glyco luc inh = blocks N-linked glycosylation in D54 reporter cells; D54 ERlucT glycosylation luciferase reporter, 24 h; percent of 100 nM tunicamycin response; reporter increase, % at 12.5 µM; 360,000 compounds, 0.23% hits;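 active means mean luciferase reporter signal, scaled so untreated is 0 and the glycosylation-blocking control 100, at or above a set limit in every replicate; inconclusive means mean reaches the limit but not every replicate does; inactive means mean below the limit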;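 further: luciferase carries N-glycosylation sites so blocking glycosylation raises the light; 0% = median of neutral control wells and 100% = median of 100 nM tunicamycin wells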
# Starred values were filed as active, the others as inactive; ? = inconclusive; / = no result given; ! = a repeat was not active; [ ] = remark or other dose. Sampled rows, rich in hits. Any-hit rate of the full collection: about 2.5%.
SMILES,PAX8 inh HTS,Env fusion inh,MLL AF4-AF9 inh,EWS-Fli inh,FN deposition inh,Glyco luc inh
Cc1cc(CN(C)C(=O)CC2C(=O)NCCN2Cc2c(F)cccc2Cl)n[nH]1 (stereo not given),-17.6,64.7*,-1.2,-4.8,-1.7,0.8
CCOC(=O)c1ccc2ncc(C(=O)OCC)c(NCCCN3CCOCC3)c2c1,/,-20.7,/,/,-0.9,-0.1
c1ccc(CN2c3ccccc3-c3nc4ccccc4n3C2c2ccccn2)cc1 (stereo not given),-146.1,-53.4,/,/,-0.7,-2.6
C=CCOC(=O)[C@H]1[C@@H]2C(=O)O[C@@H](c3ccccc3)[C@@H](c3ccccc3)N2[C@@H](c2ccc(OCCOC(=O)[C@H]3C[C@H]4C(=O)N5CCC[C@H]5C(=O)N4[C@H]3c3cccc(OCCO)c3)cc2)[C@]12C(=O)Nc1ccccc12,-0.6,-9.3[16.7 µM],-0.3,0.3,/,/
O=C(NCCS(=O)(=O)N1CCN(c2ccc(F)cc2)CC1)c1ccc(Br)o1,16.0,-5.1,-0.5,/,33.5*,-1.0
CO[C@H](C(=O)N(C)C[C@@H]1OCc2ccccc2-c2c(n(C)c3ccccc23)C(=O)N([C@H](C)CO)C[C@@H]1C)c1ccccc1,0.4,77.8*,-4.5,-9.9,5.7,0.9
CC(C)=CCC[C@](C)(O[C@@H]1O[C@H](CO[C@@H]2O[C@H](CO)[C@@H](O)[C@H](O)[C@H]2O)[C@@H](O)[C@H](O)[C@H]1O)C1CC[C@]2(C)C1C(=O)CC1[C@@]3(C)CC[C@H](O[C@H]4O[C@@H](CO)[C@H](O)[C@@H](O)[C@@H]4O)C(C)(C)C3CC[C@]12C (stereo not given in full),-10.9,-21.1,-3.3,-0.4,-3.3,0.8
Cc1cc(/C=C2\SC(=S)N(C)C2=O)c(C)n1-c1ccc(O)cc1,7.1,0.2,3.3,74.7*,-4.3,-19.8
C[C@H]1CN([C@@H](C)CO)C(=O)c2cc(C#CCN(C)C)cnc2O[C@H]1CN(C)S(C)(=O)=O,/,1.9[16.7 µM],-3.2,-14.0,6.2,/
C[C@@H]1CCCCO[C@@H](CN(C)Cc2ccccc2)[C@@H](C)CN([C@H](C)CO)C(=O)c2cc(NS(C)(=O)=O)ccc2O1,-24.8,-1.2[16.7 µM],/,-4.6,/,/
CO[C@H]1CN(C)C(=O)c2cc(NC(=O)c3ccc(F)cc3)ccc2OC[C@H](C)N(C(=O)CN(C)C)C[C@@H]1C,-10.0,62.0*[16.7 µM],1.5,-6.0,-4.6,/
O=C(C[C@H]1CC[C@@H]2[C@H](COC[C@@H](O)CN2Cc2ccccc2F)O1)N[C@H]1CCN(Cc2ccccc2)C1,19.9,/,-0.2,3.9,/,/
C[C@@H]1CCCCO[C@H](CN(C)Cc2ccccc2)[C@H](C)CN([C@H](C)CO)C(=O)c2cc(NC(=O)Nc3ccc(C(F)(F)F)cc3)ccc2O1,106.6*,?,0.0,27.0,-9.5,/
C[C@@H]1CN([C@@H](C)CO)C(=O)Cc2cc(NC(=O)Nc3cccc4ccccc34)ccc2O[C@H]1CN(C)Cc1ccc2c(c1)OCO2,-4.2,/,5.2,23.1,/,/
Cc1cc(C)cc(SCc2noc(C(=O)NCc3ccccc3)c2C(=O)NCc2ccccc2)c1,11.6,63.6*,/,19.5,2.5,-3.4
CC(C)NC(=O)Nc1ccc2c(c1)C(=O)N([C@H](C)CO)C[C@@H](C)[C@@H](CN(C)C(=O)CCC(F)(F)F)OCCCC[C@@H](C)O2,5.9,79.4*[16.7 µM],-3.3,/,-1.6,/
CNC[C@H]1Oc2c(cccc2N(C)C)C(=O)N(C)C[C@@H]1C,/,/,/,/,-18.0,/
COc1cc2c(cc1N)-c1ccc(N)cc1C2=O,-186.1,-220.6,35.1*,-82.9,-0.3,5.9
C/C=C/c1ccc2c(c1)O[C@H](CN(C)C(=O)NC1CCCCC1)[C@@H](C)CN([C@H](C)CO)S2(=O)=O,-31.6,-27.9[16.7 µM],-1.6,-3.6,-17.6,/
CC(=O)N(C)C[C@H]1Oc2ncc(C#Cc3ccccc3F)cc2C(=O)N([C@H](C)CO)C[C@H]1C,/,2.1[16.7 µM],-1.6,-20.2,-7.7,/
COc1ccc(NC(=S)N(CCCN2CCOCC2)Cc2ccccn2)cc1,10.7,5.9,-0.9,4.2,8.3,0.9
O=C(N/N=C/c1ccccc1Cl)c1n[nH]c2c1CCCC2,77.1*,0.9,-3.8,14.5,1.1,-18.3
Cn1c(N)c(C(C[N+](=O)[O-])c2c(F)cccc2Cl)c(=O)n(C)c1=O (stereo not given),8.9,-11.9,-2.2,12.3,8.5,-5.1
COc1ccc(C(=O)NCc2ccccc2CN2CCCC2)cc1S(=O)(=O)N1CCOCC1,-20.2,61.9*,-5.8,-7.2,5.0,-2.1
C=C(C(=O)c1ccccc1)C(CC(=O)c1ccccc1)c1ccccc1 (stereo not given),102.4*,/,/,/,19.3,-10.3
SMILES,PAX8 inh HTS,Env fusion inh,MLL AF4-AF9 inh,EWS-Fli inh,FN deposition inh,Glyco luc inh
COc1ccccc1S(=O)(=O)N(C)C[C@H]1Oc2cc(C#CCC3CCCC3)ccc2S(=O)(=O)N([C@H](C)CO)C[C@H]1C,84.1*!,16.5,1.0,8.4,8.7,-3.0
C=CCNc1nc(NCCOC)c2sc(-c3ccccc3)cc2n1,-13.4,-38.4,6.2,-4.9,/,-0.4
COC(=O)CCC[C@H]1CC2(C[C@H](CCCO[Si](C)(C)C(C)(C)C)N1C(=O)OC(C)(C)C)OCCO2,17.9,74.4*,-12.8,-15.8,-4.5,-5.8
Cc1ccc(CN(CC(O)COc2cccc3[nH]cc(C)c23)C(C)(C)C)cc1 (stereo not given),21.6,-0.8,29.3*,23.5,2.9,-10.3
COc1ccc(NC(=O)C(=O)NCCC2CCCCN2S(=O)(=O)c2cccs2)cc1 (stereo not given),35.3,/,-0.1,58.3*,11.8,4.9
CCCOCCOC(=O)c1[nH]c2c(c1C)C(=O)CC(c1cc(OC)ccc1OC)C2 (stereo not given),19.3,-392.1,-2.4,56.1*,-17.4,6.8
COc1ccc(S(=O)(=O)Nc2ccc3c(c2)CC(=O)N([C@@H](C)CO)C[C@@H](C)[C@H](CN(C)Cc2ccc(Cl)c(Cl)c2)O3)cc1,32.2,11.9[16.7 µM],-0.1,-0.2,/,/
COCCNc1nc(NCc2ccc(NC(C)=O)cc2)c2sc(-c3ccccc3)cc2n1,86.4*,5.2,3.7,43.3,4.4,-4.2
CCNC(=O)C1CCCN(C(=O)c2cccc(Cl)c2)CC1 (stereo not given),-20.1,-10.9,-2.1,-2.2,8.9,0.9
CCCNC(=O)N(C)C[C@H]1N[C@@H](CO)[C@@H]1c1ccc(C2=CCCCC2)cc1,102.9*,/,6.9,44.8,15.4,/
CCOc1cc(CNc2ncnc3nc[nH]c23)ccc1OC,17.2,11.6,0.9,3.4,-2.9,2.0
Cc1ccc(S(=O)(=O)Nc2ccc(-c3cn4ccc(C)cc4n3)cc2)cc1,-29.3,-26.2,-3.6,-22.3,7.4,1.8
COC(=O)[C@]12CCCCC=C1N(Cc1ccco1)C(=O)[C@H](CC(=O)N1CCN(C(=O)c3ccco3)CC1)C2,84.8*,1.5,-0.8,-4.0,6.7,/
C[C@@H]1CCCCO[C@H](CN(C)Cc2ccc(C(F)(F)F)cc2)[C@H](C)CN([C@H](C)CO)C(=O)c2cc(NC(=O)c3ccncc3)ccc2O1,16.5,5.8[16.7 µM],1.7,10.0,12.4,/
Cc1noc(C)c1S(=O)(=O)Nc1ccc2c(c1)C(=O)N([C@@H](C)CO)C[C@H](C)[C@@H](CN(C)S(=O)(=O)c1cccs1)OCCCC[C@@H](C)O2,-10.5,-16.7[16.7 µM],/,7.7,-1.8,/
COc1cc(C(=O)N2CCN(c3cccc(C)c3C)CC2)cc(OC)c1OC,52.4,-171.4,2.3,61.3*,0.8,15.8
